Activity calls are given as the source filed them. The calls are words filed in the database; no cut-off is given here.
Experiments:
Quadruplex DNA [1] = assay: Stabilization of 5'-FAM/3'-TAMRA labelled AR1 G-quadruplex oligonucleotide (unknown origin) assessed as change in melting temperature t1/2 at 1 uM after 16 hrs in presence of 100 mM K+ by FRET assay; assay type: nucleic-acid assay
Procedure, shortened: (§1)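 FRET melting: FAM/TAMRA dual-labelled oligos (0.25 μM) folded in 10 mM lithium cacodylate pH 7.4 with 100 mM KCl (95 °C 5 min, cooled 4 h); ligand added at 1 μM final, 16 h room temperature. FAM emission followed 30−95 °C at 1 °C/min; curves normalized 0 to 1, T1/2 at 0.5 fraction.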

Quadruplex DNA [2] = assay: Stabilization of 5'-FAM/3'-TAMRA labelled AR3 G-quadruplex oligonucleotide (unknown origin) assessed as change in melting temperature t1/2 at 1 uM after 16 hrs in presence of 100 mM K+ by FRET assay; assay type: nucleic-acid assay; procedure, shortened: as §1
[3] = Stabilization of 5'-FAM/3'-TAMRA labelled CTATAGCGCGCTATAG dsDNA (unknown origin) assessed as change in melting temperature t1/2 at 1 uM after 16 hrs in presence of 100 mM K+ by FRET assay; procedure, shortened: as §1
Quadruplex DNA [4] = assay: Binding affinity to 5'-Biotinylated-AR1 G-quadruplex oligonucleotide (unknown origin) by SPR analysis; assay type: nucleic-acid assay
Procedure, shortened: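 SPR on streptavidin chip; 5′-biotinylated oligo folded by heating 95 °C 5 min in 10 mM lithium cacodylate, 150 mM KCl, then immobilized at 30 nM to about 600 RU; empty reference cell. Compound 0.7−400 nM in HEPES-KCl (pH 7.4, 0.15 M KCl, 3 mM EDTA) at 40 °C, 40 μL/min, 260 s contact, 600 s dissociation; glycine pH 2.0 regeneration; steady-state affinity fit; at least two independent runs.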

Quadruplex DNA [5] = assay: Binding affinity to 5'-Biotinylated-AR1 G-quadruplex oligonucleotide (unknown origin) by SPR analysis relative to control; assay type: nucleic-acid assay
PNT1A = assay: Cytotoxicity against human PNT1A cells assessed as reduction in cell viability after 48 hrs by MTS assay; assay type: cell-based
Procedure, shortened: (§2)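 Cells kept in RPMI-1640 with 10% fetal calf serum, 37 °C, 5% CO2. Seeded, after 24 h treated with 0.0001, 0.001, 0.01, 0.1, 1 and 10 μM compound (DMSO stocks freshly diluted in medium) for 48 h. MTS added 4 h, absorbance 490 nm; IC50 from curves of % viability inhibition versus DMSO-treated cells against log concentration.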

DU-145 = assay: Cytotoxicity against human DU145 cells assessed as reduction in cell viability after 48 hrs by MTS assay; assay type: functional, cell-based; conditions: DU-145, 48 h; procedure, shortened: as §2
PC-3 = assay: Cytotoxicity against human PC3 cells assessed as reduction in cell viability after 48 hrs by MTS assay; assay type: functional, cell-based; conditions: PC-3, 48 h; procedure, shortened: as §2
LNCaP = assay: Cytotoxicity against human LNCAP cells expressing androgen receptor T877A point mutant assessed as reduction in cell viability after 48 hrs by MTS assay; assay type: functional, cell-based; procedure, shortened: as §2
CWR22R = assay: Cytotoxicity against human 22Rv1 cells expressing full length androgen receptor H875Y point mutant assessed as reduction in cell viability after 48 hrs by MTS assay; assay type: functional, cell-based; conditions: 22Rv1, 48 h; procedure, shortened: as §2
Quadruplex DNA [6] = assay: Stabilization of AR G-quadruplex oligonucleotide in human LNCAP cells assessed as reduction in AR mRNA expression at IC50 by RT-PCR analysis; assay type: cell-based; conditions: TDE = time-dependent effect
Procedure, shortened: (§3)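 Cells grown in RPMI-1640 with 10% fetal calf serum, 37 °C, 5% CO2, treated at an equitoxic concentration. Transcripts quantified by TaqMan real-time RT-PCR, normalized to RNaseP, expressed as relative quantity versus untreated cells (calibrator) by the 2−ΔΔCt method.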

Quadruplex DNA [7] = assay: Stabilization of AR G-quadruplex oligonucleotide in human 22Rv1 cells assessed as reduction in AR mRNA expression at IC50 by RT-PCR analysis; assay type: cell-based; conditions: TDE = time-dependent effect
Quadruplex DNA [8] = assay: Stabilization of AR G-quadruplex oligonucleotide in human LNCAP cells assessed as reduction in basal AR mRNA expression at IC50 after 6 to 72 hrs by RT-PCR analysis; assay type: cell-based; procedure, shortened: as §3
Quadruplex DNA [9] = assay: Stabilization of AR G-quadruplex oligonucleotide in human 22Rv1 cells assessed as reduction in basal AR mRNA expression at IC50 after 6 to 72 hrs by RT-PCR analysis; assay type: cell-based
Procedure, shortened: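 Transcripts quantified by TaqMan real-time PCR with RNaseP as normalizer; relative quantity versus untreated cells by the 2−ΔΔCt method. Panel genes measured with a 92-gene cancer-mechanism TaqMan array.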

Quadruplex DNA [10] = assay: Stabilization of AR G-quadruplex oligonucleotide in human LNCAP cells assessed as reduction in AR-FL protein level by immunoblotting assay; assay type: cell-based
Procedure, shortened: (§4)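 Lysate proteins immunoblotted. Vinculin or β-actin used as loading control, peroxidase-linked secondary antibodies, ECL chemiluminescent detection, autoradiography, densitometric scan. Untreated cells received DMSO.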

Quadruplex DNA [11] = assay: Stabilization of AR G-quadruplex oligonucleotide in human 22Rv1 cells assessed as reduction in AR-FL protein level by immunoblotting assay; assay type: cell-based
Quadruplex DNA [12] = assay: Stabilization of AR G-quadruplex oligonucleotide in human 22Rv1 cells assessed as reduction in AR-Vs protein level by immunoblotting assay; assay type: cell-based
Quadruplex DNA [13] = assay: Stabilization of AR G-quadruplex oligonucleotide in human LNCAP cells assessed as reduction in PSA protein level by immunoblotting assay; assay type: cell-based; procedure, shortened: as §4
Quadruplex DNA [14] = assay: Stabilization of AR G-quadruplex oligonucleotide in human 22Rv1 cells assessed as reduction in AR-FL protein level at IC50 after 48 hrs by Western immunoblot assay; assay type: cell-based
Quadruplex DNA [15] = assay: Stabilization of AR G-quadruplex oligonucleotide in human 22Rv1 cells assessed as reduction in AR-VS protein level at IC50 after 48 hrs by Western immunoblot assay; assay type: cell-based

| Structure (SMILES) | ΔTm (Quadruplex DNA [1]) [°C] | ΔTm (Quadruplex DNA [2]) [°C] | ΔTm [3] [°C] | Kd (Quadruplex DNA [4]) [µM] | RBA (Quadruplex DNA [5]) [%] | IC50 (PNT1A) [µM] | IC50 (DU-145) [µM] | IC50 (PC-3) [µM] | IC50 (LNCaP) [µM] | IC50 (CWR22R) [µM] | Activity (Quadruplex DNA [6]) | Activity (Quadruplex DNA [7]) | Activity (Quadruplex DNA [8]) | Activity (Quadruplex DNA [9]) | Activity (Quadruplex DNA [10]) | Activity (Quadruplex DNA [11]) | Activity (Quadruplex DNA [12]) | Activity (Quadruplex DNA [13]) | Activity (Quadruplex DNA [14]) | Activity (Quadruplex DNA [15]) |
| --- | --- | --- | --- | --- | --- | --- | --- | --- | --- | --- | --- | --- | --- | --- | --- | --- | --- | --- | --- | --- |
| CN(C)CCN1C(=O)c2ccc3c4c(c(NCC(=O)Nc5ccc(O)c(CO)c5)cc(c24)C1=O)C(=O)N(CCN(C)C)C3=O | 4.5 | 9.3 | < 0.1 | 0.0439 | 41 | 1.44 | > 10 | > 10 | 3.04 | 3.69 | – | – | – | – | – | – | – | – | – | – |
| CN(C)CCCNc1cc2c3c(ccc4c3c1C(=O)N(CCCN(C)C)C4=O)C(=O)N(CCCN(C)C)C2=O | 11 | 13 | 5.1 | 0.0412 | 43 | 0.59 | 3.88 | 6.32 | 3.4 | 2.43 | – | – | – | – | – | – | – | – | – | – |
| CN1CCN(c2cc3c4c(c(NCCO)cc5c4c2C(=O)N(CCO)C5=O)C(=O)N(CCO)C3=O)CC1 | 0.1 | 0.4 | < 0.1 | – | – | 7.07 | > 10 | > 10 | > 10 | 7.67 | Tde | Tde | inactive | inactive | inactive | inactive | inactive | inactive | – | – |
| CN(C)CCCN1C(=O)c2ccc3c4c(c(NCCCCCCCNc5cc6c7c(ccc8c7c5C(=O)N(CCCN(C)C)C8=O)C(=O)N(CCCN(C)C)C6=O)cc(c24)C1=O)C(=O)N(CCCN(C)C)C3=O | 8.3 | 17 | 1 | 0.182 | 10 | 1.89 | 2.19 | > 10 | 6.56 | 3.45 | – | – | – | – | – | – | – | – | – | – |
| CN(C)CCN1C(=O)c2ccc3c4c(c(C#Cc5ccc(CN(C)C)c(O)c5)cc(c24)C1=O)C(=O)N(CCN(C)C)C3=O | 5.6 | 9 | < 0.1 | 0.0214 | 84 | 0.13 | 0.55 | 0.34 | 0.59 | 0.97 | – | – | – | – | – | – | – | – | – | – |
| CN(C)CCCN1C(=O)c2ccc3c4c(c(NCCCCNc5cc6c7c(ccc8c7c5C(=O)N(CCCN(C)C)C8=O)C(=O)N(CCCN(C)C)C6=O)cc(c24)C1=O)C(=O)N(CCCN(C)C)C3=O | 11.3 | 19.7 | 1.9 | 0.0925 | 19 | 2.48 | 3.39 | 10.1 | 1.93 | > 10 | – | – | – | – | – | – | – | – | – | – |
| CN(C)CCCN1C(=O)c2ccc3c4c(c5[nH]c(=O)c(=O)[nH]c5c(c24)C1=O)C(=O)N(CCCN(C)C)C3=O | 3.6 | 6 | < 0.1 | 0.0383 | 47 | 1.37 | > 10 | > 10 | 10.3 | > 10 | – | – | – | – | – | – | – | – | – | – |
| CN(C)CCN1C(=O)c2ccc3c4c(c(NCCc5ccc(O)c(CN(C)C)c5)cc(c24)C1=O)C(=O)N(CCN(C)C)C3=O | 7.2 | 10 | < 0.1 | 0.0342 | 52 | 0.35 | 0.3 | 0.32 | 0.39 | 0.1 | – | – | – | – | – | – | – | – | Active | Active |
